Converted amounts (≈) assume the structure as drawn.
Assays:
Assay type in all cases: functional
[1] = tested on: Staphylococcus epidermidis; test: Antibacterial activity against methicillin-sensitive Staphylococcus epidermidis after 16 hrs by NCCLS agar dilution method
How it was run: (§1)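 Agar dilution MIC. Stocks were 320 μg/mL in 50% aqueous DMSO, 2-fold serially diluted in sterile water, then diluted 10-fold into Mueller–Hinton agar to give 16–0.03125 μg/mL final. Organisms were grown in MH broth at 35 °C for 8 h and adjusted to 0.5 McFarland. They were spotted onto drug-containing plates with a multipoint inoculator and incubated at 35 °C for 16 h. Linezolid was the positive control.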

Staphylococcus aureus [2] = test: Antibacterial activity against methicillin-resistant Staphylococcus aureus after 16 hrs by NCCLS agar dilution method; how it was run: as §1
Enterococcus faecalis = test: Antibacterial activity against Enterococcus faecalis after 16 hrs by NCCLS agar dilution method
How it was run: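 Agar dilution MIC per NCCLS, 6 E. faecalis strains. Stock was 320 μg/mL in 50% water/DMSO, serially 2-fold diluted in sterile water, then 10-fold into Mueller–Hinton agar to give 16–0.03125 μg/mL final. Inocula came from MH broth cultures grown 8 h at 35 °C, adjusted to 0.5 McFarland and spotted by multipoint inoculator. Plates were read after 16 h at 35 °C.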

[3] = tested on: Staphylococcus epidermidis; test: Antibacterial activity against methicillin-resistant Staphylococcus epidermidis after 16 hrs by NCCLS agar dilution method; how it was run: as §1
Streptococcus pneumoniae = test: Antibacterial activity against penicillin-resistant Streptococcus pneumoniae after 16 hrs by NCCLS agar dilution method; how it was run: as §1
Staphylococcus aureus [4] = test: Antibacterial activity against methicillin-sensitive Staphylococcus aureus after 16 hrs by NCCLS agar dilution method; how it was run: as §1

Structure (SMILES) | MIC [1] [µg/mL] | MIC (Staphylococcus aureus [2]) [µg/mL] | MIC (Enterococcus faecalis) [µg/mL] | MIC [3] [µg/mL] | MIC (Streptococcus pneumoniae) [µg/mL] | MIC (Staphylococcus aureus [4]) [µg/mL]
NCC1CN(c2ccc(-c3ccc4c(c3)OC[C@H]3[C@H](CO)OC(=O)N43)cn2)C(=O)O1 (some centres undefined) | 0.5 (≈ 1.21 µM) | 1 (≈ 2.42 µM) | 1 (≈ 2.42 µM) | 2 (≈ 4.85 µM) | 2 (≈ 4.85 µM) | 1 (≈ 2.42 µM)
CC(O)c1ccc(-c2ccc3c(c2)OC[C@H]2[C@H](CO)OC(=O)N32)cn1 (some centres undefined) | 1 (≈ 2.92 µM) | 1 (≈ 2.92 µM) | 2 (≈ 5.84 µM) | 1 (≈ 2.92 µM) | 2 (≈ 5.84 µM) | 1 (≈ 2.92 µM)
C[C@@H](O)C(O)c1ccc(-c2ccc3c(c2)OC[C@H]2[C@H](CO)OC(=O)N32)cn1 (some centres undefined) | 1 (≈ 2.69 µM) | 2 (≈ 5.37 µM) | 4 (≈ 10.7 µM) | 1 (≈ 2.69 µM) | 2 (≈ 5.37 µM) | 2 (≈ 5.37 µM)
O=C1O[C@@H](CO)[C@@H]2COc3cc(-c4ccc(C5(O)CCCC5)nc4)ccc3N12 | 1 (≈ 2.61 µM) | 1 (≈ 2.61 µM) | 2 (≈ 5.23 µM) | 1 (≈ 2.61 µM) | 2 (≈ 5.23 µM) | 2 (≈ 5.23 µM)
O=C1O[C@@H](CO)[C@@H]2COc3cc(-c4ccc(C(F)(F)F)nc4)ccc3N12 | > 16 |  | > 16 |  | > 16 | > 16
NCc1ccc(-c2ccc3c(c2)OC[C@H]2[C@H](CO)OC(=O)N32)cn1 | 1 (≈ 3.05 µM) | 2 (≈ 6.11 µM) | 4 (≈ 12.2 µM) | 0.5 (≈ 1.53 µM) | 4 (≈ 12.2 µM) | 2 (≈ 6.11 µM)
Cc1cc(N2CCOC2=O)ncc1-c1ccc2c(c1)OC[C@H]1[C@H](CO)OC(=O)N21 | 0.5 (≈ 1.26 µM) | 0.5 (≈ 1.26 µM) | 4 (≈ 10.1 µM) | 1 (≈ 2.52 µM) | 2 (≈ 5.03 µM) | 0.5 (≈ 1.26 µM)
CN1CC(c2ccc(-c3ccc4c(c3)OC[C@H]3[C@H](CO)OC(=O)N43)cn2)OC1=O (some centres undefined) | 0.25 (≈ 0.629 µM) | 0.5 (≈ 1.26 µM) | 1 (≈ 2.52 µM) | 0.5 (≈ 1.26 µM) | 1 (≈ 2.52 µM) | 0.5 (≈ 1.26 µM)
CC(C)(O)c1ccc(-c2ccc3c(c2)OC[C@H]2[C@H](CO)OC(=O)N32)cn1 | 1 (≈ 2.81 µM) | 1 (≈ 2.81 µM) | 4 (≈ 11.2 µM) | 2 (≈ 5.61 µM) | 2 (≈ 5.61 µM) | 1 (≈ 2.81 µM)
O=C1O[C@@H](CO)CN1c1ccc(-c2ccc3c(c2)OC[C@H]2[C@H](CO)OC(=O)N32)cn1 | 0.5 (≈ 1.21 µM) | 0.5 (≈ 1.21 µM) | 0.5 (≈ 1.21 µM) | 0.5 (≈ 1.21 µM) | 0.5 (≈ 1.21 µM) | 0.5 (≈ 1.21 µM)
CN1CCC[C@H]2CN(c3ccc(-c4ccc5c(c4)OC[C@H]4[C@H](CO)OC(=O)N54)cn3)C[C@H]21 | 4 (≈ 9.16 µM) | 8 (≈ 18.3 µM) | > 32 | 8 (≈ 18.3 µM) | > 32 | 8 (≈ 18.3 µM)
CCN1CCN(c2ccc(-c3ccc4c(c3)OC[C@H]3[C@H](CO)OC(=O)N43)cn2)CC1 | 2 (≈ 4.87 µM) | 4 (≈ 9.74 µM) | 4 (≈ 9.74 µM) | 4 (≈ 9.74 µM) | 8 (≈ 19.5 µM) | 4 (≈ 9.74 µM)
NC1(c2ccc(-c3ccc4c(c3)OC[C@H]3[C@H](CO)OC(=O)N43)cn2)CC1 | 1 (≈ 2.83 µM) | 1 (≈ 2.83 µM) | 2 (≈ 5.66 µM) | 1 (≈ 2.83 µM) | 1 (≈ 2.83 µM) | 2 (≈ 5.66 µM)
CN1CCN(c2ccc(-c3ccc4c(c3)OC[C@H]3[C@H](CO)OC(=O)N43)cn2)CC1 | 2 (≈ 5.04 µM) | 4 (≈ 10.1 µM) | 2 (≈ 5.04 µM) | 4 (≈ 10.1 µM) | 4 (≈ 10.1 µM) | 2 (≈ 5.04 µM)
CCO/N=C(\C)c1ccc(-c2ccc3c(c2)OC[C@H]2[C@H](CO)OC(=O)N32)cn1 | > 32 |  | > 32 |  | > 32 | > 32
O=C1COCCN1c1ccc(-c2ccc3c(c2)OC[C@H]2[C@H](CO)OC(=O)N32)cn1 | 2 (≈ 5.03 µM) | 1 (≈ 2.52 µM) | 2 (≈ 5.03 µM) | 2 (≈ 5.03 µM) | 2 (≈ 5.03 µM) | 2 (≈ 5.03 µM)
CC(C)N1CCN(c2ccc(-c3ccc4c(c3)OC[C@H]3[C@H](CO)OC(=O)N43)cn2)C(=O)C1 | 2 (≈ 4.56 µM) | 2 (≈ 4.56 µM) | 16 (≈ 36.5 µM) | 2 (≈ 4.56 µM) | 4 (≈ 9.12 µM) | 2 (≈ 4.56 µM)
CC(C)N1CCN(c2ccc(-c3ccc4c(c3)OC[C@H]3[C@H](CO)OC(=O)N43)cn2)C1=O | 2 (≈ 4.71 µM) | 2 (≈ 4.71 µM) | 8 (≈ 18.8 µM) | 4 (≈ 9.42 µM) | 4 (≈ 9.42 µM) | 4 (≈ 9.42 µM)
CN1CCC(Oc2ccc(-c3ccc4c(c3)OC[C@H]3[C@H](CO)OC(=O)N43)cn2)CC1 | 4 (≈ 9.72 µM) | 4 (≈ 9.72 µM) | > 32 | 8 (≈ 19.4 µM) | 16 (≈ 38.9 µM) | 4 (≈ 9.72 µM)
Cn1nnc(-c2ccc(-c3ccc4c(c3)OC[C@H]3[C@H](CO)OC(=O)N43)cn2)n1 | 1 (≈ 2.63 µM) | 1 (≈ 2.63 µM) | 4 (≈ 10.5 µM) | 1 (≈ 2.63 µM) | 1 (≈ 2.63 µM) | 1 (≈ 2.63 µM)
CN1CCN(c2ccc(-c3ccc4c(c3)OC[C@H]3[C@H](CO)OC(=O)N43)cn2)C(=O)C1 | 2 (≈ 4.87 µM) | 2 (≈ 4.87 µM) | 16 (≈ 39 µM) | 2 (≈ 4.87 µM) | 4 (≈ 9.75 µM) | 2 (≈ 4.87 µM)
O=C1O[C@@H](CO)[C@@H]2COc3cc(-c4ccc(C(O)C5CC5)nc4)ccc3N12 (some centres undefined) | 0.5 (≈ 1.36 µM) | 1 (≈ 2.71 µM) | 2 (≈ 5.43 µM) | 1 (≈ 2.71 µM) | 1 (≈ 2.71 µM) | 1 (≈ 2.71 µM)
CC(C)N1CC(c2ccc(-c3ccc4c(c3)OC[C@H]3[C@H](CO)OC(=O)N43)cn2)OC1=O (some centres undefined) | 1 (≈ 2.35 µM) | 1 (≈ 2.35 µM) | 1 (≈ 2.35 µM) | 2 (≈ 4.7 µM) | 2 (≈ 4.7 µM) | 1 (≈ 2.35 µM)
O=C1O[C@H](CO)CN1c1ccc(-c2ccc3c(c2)OC[C@H]2[C@H](CO)OC(=O)N32)cn1 | 0.5 (≈ 1.21 µM) | 0.5 (≈ 1.21 µM) | 0.5 (≈ 1.21 µM) | 0.5 (≈ 1.21 µM) | 0.5 (≈ 1.21 µM) | 0.5 (≈ 1.21 µM)
O=C1O[C@@H](CO)[C@@H]2COc3cc(-c4ccc(N5CCC(O)CC5)nc4)ccc3N12 | 4 (≈ 10.1 µM) | 2 (≈ 5.03 µM) | > 32 | 2 (≈ 5.03 µM) | 2 (≈ 5.03 µM) | 2 (≈ 5.03 µM)
O=C1O[C@@H](CO)[C@@H]2COc3cc(-c4ccc(N5C[C@@H]6CCCN[C@@H]6C5)nc4)ccc3N12 | 4 (≈ 9.47 µM) | 8 (≈ 18.9 µM) | 16 (≈ 37.9 µM) | 4 (≈ 9.47 µM) | 8 (≈ 18.9 µM) | 4 (≈ 9.47 µM)
O=C1O[C@@H](CO)[C@@H]2COc3cc(-c4ccc(CO)nc4)ccc3N12 | 0.5 (≈ 1.52 µM) | 1 (≈ 3.05 µM) | 4 (≈ 12.2 µM) | 0.5 (≈ 1.52 µM) | 2 (≈ 6.09 µM) | 1 (≈ 3.05 µM)
CC(=O)N1CCN(c2ccc(-c3ccc4c(c3)OC[C@H]3[C@H](CO)OC(=O)N43)cn2)C1=O | 4 (≈ 9.42 µM) | 4 (≈ 9.42 µM) | 4 (≈ 9.42 µM) | 8 (≈ 18.8 µM) | 8 (≈ 18.8 µM) | 8 (≈ 18.8 µM)
N#Cc1ccc(-c2ccc3c(c2)OC[C@H]2[C@H](CN)OC(=O)N32)cn1 | > 16 |  | > 16 |  | > 16 | > 16
O=C1O[C@@H](CO)[C@@H]2COc3cc(-c4ccc(Cn5cnnn5)nc4)ccc3N12 | 1 (≈ 2.63 µM) | 2 (≈ 5.26 µM) | 4 (≈ 10.5 µM) | 1 (≈ 2.63 µM) | 4 (≈ 10.5 µM) | 2 (≈ 5.26 µM)
